ChEMBL document CHEMBL1155213, “Solvent free synthesis of 1,5-disubstituted tetrazoles derived from Baylis Hillman acetates as potential TNF-alpha inhibitors” (2009)

Tests used:
Blood [1] = assay: Inhibition of LPS-induced TNFalpha production in human whole blood at 10 uM treated 1 hr before LPS challenge measured after 5 hrs by ELISA; type: functional
In short: (§1)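 Whole blood aliquots preincubated 1 h at 37 °C with test compound (10 or 100 μM solution) or DMSO vehicle, then stimulated with LPS in PBS (final 1 ng/ml). Incubated a further 5 h at 37 °C, stopped on ice 10 min. Plasma separated by centrifugation (3000 rpm, 10 min, 4 °C), stored at −70 °C. Plasma TNF-α quantified by ELISA.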

Blood [2] = assay: Inhibition of LPS-induced TNFalpha production in human whole blood at 100 uM treated 1 hr before LPS challenge measured after 5 hrs by ELISA; type: functional; in short: as §1

## COC(=O)/C(=C/c1ccccc1)Cn1nnnc1-c1ccccc1
Blood [1]
  inhibition at 10 µM: 14.6%
Blood [2]
  inhibition at 100 µM: 35.1%

## COC(=O)/C(=C/c1ccc(OC)cc1)Cn1nnnc1-c1cccnc1
Blood [1]
  inhibition at 10 µM: 5.4%
Blood [2]
  inhibition at 100 µM: 30.2%

## COC(=O)/C(=C/c1ccc(OC)cc1)Cn1nnnc1-c1ccncc1
Blood [1]
  inhibition at 10 µM: 8.6%
Blood [2]
  inhibition at 100 µM: 12.9%

## COC(=O)/C(=C/c1ccc(OC)cc1)Cn1nnnc1-c1ccccc1
Blood [1]
  inhibition at 10 µM: 22.2%
Blood [2]
  inhibition at 100 µM: 46.3%

## COC(=O)/C(=C/c1ccccc1)Cn1nnnc1-c1ccncc1
Blood [1]
  inhibition at 10 µM: 18.2%
Blood [2]
  inhibition at 100 µM: 67%
